Laboratory results taken from ChEMBL document CHEMBL1165943, “Design and synthesis of new anticancer pyrimidines with multiple-kinase inhibitory effect” (Bioorg Med Chem, 2010).

What was measured:
Assay type in all cases: functional
LOX IMVI = test: Cytotoxicity against human LOXIMVI cells assessed as cell growth at 10 uM; details: for growth at 10 µM: Homo sapiens, LOX IMVI, read-out: Activity
How it was run: (§1)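 Single-dose screen at 10 μM across the 60-cell-line panel. Cells grown in RPMI 1640 with 5% FBS and 2 mM L-glutamine, seeded at 5,000–40,000 cells/well according to doubling time, and treated 24 h later. Exposure lasted 48 h at 37 °C, 5% CO₂. Adherent cells were fixed with cold TCA, suspension cells were fixed settled, and both were stained with SRB and read at 515 nm. Growth % was recorded, with inhibition % = 100 − growth %.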

SN12C = test: Cytotoxicity against human SN12C cells assessed as cell growth at 10 uM; details: for growth at 10 µM: Homo sapiens, SN12C, read-out: Activity; how it was run: as §1
A549 = test: Cytotoxicity against human A549 cells assessed as cell growth at 10 uM; details: for growth at 10 µM: Homo sapiens, A549, read-out: Activity
How it was run: (§2)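 Single-concentration screen at 10 μM across the 60-cell-line panel (nine tissue types); growth percentage recorded per cell line, with inhibition taken as 100 minus growth percentage.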

UACC-62 = test: Cytotoxicity against human UACC62 cells assessed as cell growth at 10 uM; details: for growth at 10 µM: Homo sapiens, UACC-62, read-out: Activity; how it was run: as §1
HCT-15 = test: Cytotoxicity against human HCT15 cells assessed as cell growth at 10 uM; details: for growth at 10 µM: Homo sapiens, HCT-15, read-out: Activity; how it was run: as §2
MOLT-4 = test: Cytotoxicity against human MOLT4 cells assessed as cell growth at 10 uM; details: for growth at 10 µM: Homo sapiens, MOLT-4, read-out: Activity; how it was run: as §1
HCC 2998 = test: Cytotoxicity against human HCC2998 cells assessed as cell growth at 10 uM; details: for growth at 10 µM: Homo sapiens, HCC 2998, read-out: Activity; how it was run: as §2
CCRF-CEM = test: Cytotoxicity against human CCRF-CEM cells assessed as cell growth at 10 uM; details: for growth at 10 µM: Homo sapiens, CCRF-CEM, read-out: Activity; how it was run: as §2
MCF7 = test: Cytotoxicity against human MCF7 cells assessed as cell growth at 10 uM; details: for growth at 10 µM: Homo sapiens, MCF7, read-out: Activity; how it was run: as §1
HOP-92 = test: Cytotoxicity against human HOP92 cells assessed as cell growth at 10 uM; details: for growth at 10 µM: Homo sapiens, HOP-92, read-out: Activity; how it was run: as §2
SK-MEL-28 = test: Cytotoxicity against human SK-MEL-28 cells assessed as cell growth at 10 uM; details: for growth at 10 µM: Homo sapiens, SK-MEL-28, read-out: Activity; how it was run: as §1
OVCAR-4 = test: Cytotoxicity against human OVCAR4 cells assessed as cell growth at 10 uM; details: for growth at 10 µM: Homo sapiens, OVCAR-4, read-out: Activity; how it was run: as §1
MDA-MB-435 = test: Cytotoxicity against human MDA-MB-435 cells assessed as cell growth at 10 uM; details: read-out: Activity; how it was run: as §1
Malme-3M = test: Cytotoxicity against human MALME-3M cells assessed as cell growth at 10 uM; details: for growth at 10 µM: Homo sapiens, Malme-3M, read-out: Activity; how it was run: as §1
OVCAR-8 = test: Cytotoxicity against human OVCAR8 cells assessed as cell growth at 10 uM; details: for growth at 10 µM: Homo sapiens, OVCAR-8, read-out: Activity; how it was run: as §1
NCI-H322M = test: Cytotoxicity against human NCI-H322M cells assessed as cell growth at 10 uM; details: for growth at 10 µM: Homo sapiens, NCI-H322M, read-out: Activity; how it was run: as §1
BT-549 = test: Cytotoxicity against human BT549 cells assessed as cell growth at 10 uM; details: for growth at 10 µM: Homo sapiens, BT-549, read-out: Activity; how it was run: as §2
KM12 = test: Cytotoxicity against human KM12 cells assessed as cell growth at 10 uM; details: for growth at 10 µM: Homo sapiens, KM12, read-out: Activity; how it was run: as §1
SNB-19 = test: Cytotoxicity against human SNB19 cells assessed as cell growth at 10 uM; details: read-out: Activity; how it was run: as §1
[1] = Cytotoxicity against human Hs 578T cells assessed as cell growth at 10 uM; details: read-out: Activity; how it was run: as §2
SF-268 = test: Cytotoxicity against human SF268 cells assessed as cell growth at 10 uM; details: for growth at 10 µM: Homo sapiens, SF-268, read-out: Activity; how it was run: as §1
RXF 393 = test: Cytotoxicity against human RXF393 cells assessed as cell growth at 10 uM; details: for growth at 10 µM: Homo sapiens, RXF 393, read-out: Activity; how it was run: as §1
MDA-MB-231 = test: Cytotoxicity against human MDA-MB-231 cells assessed as cell growth at 10 uM; details: for growth at 10 µM: Homo sapiens, MDA-MB-231, read-out: Activity; how it was run: as §1
[2] = Cytotoxicity against human […] cells assessed as cell growth at 10 uM; details: for growth at 10 µM: Homo sapiens, RPMI8266, read-out: Activity; how it was run: as §1

SMILES | growth at 10 µM (LOX IMVI) [%] | growth at 10 µM (A549) [%] | growth at 10 µM (UACC-62) [%] | growth at 10 µM (HCT-15) [%] | growth at 10 µM (MOLT-4) [%] | growth at 10 µM (HCC 2998) [%] | growth at 10 µM (CCRF-CEM) [%] | growth at 10 µM (MCF7) [%] | growth at 10 µM (HOP-92) [%] | growth at 10 µM (SK-MEL-28) [%] | growth at 10 µM (OVCAR-4) [%] | growth at 10 µM (MDA-MB-435) [%] | growth at 10 µM (Malme-3M) [%] | growth at 10 µM (OVCAR-8) [%] | growth at 10 µM (NCI-H322M) [%] | growth at 10 µM (BT-549) [%] | growth at 10 µM (KM12) [%] | growth at 10 µM (SNB-19) [%] | growth at 10 µM (SF-268) [%] | growth at 10 µM (MDA-MB-231) [%] | other results
Cc1cc(-c2cccnc2)nc(NC(=O)c2cccc(C(F)(F)F)c2)n1 | 103 | 97.4 | 92.3 | 98.3 | 96.6 | 99.3 | 94.8 | 91.5 | 107 | 108 | 103 | 100 | 105 | 96.6 | 100 | 97 | 109 | 90.8 | 103 | 98.4 | growth at 10 µM (SN12C): 95.3%; growth at 10 µM [1]: 107%; growth at 10 µM (RXF 393): 90.8%; growth at 10 µM [2]: 98.6%
FC(F)(F)c1cc(Nc2nccc(-c3ccc(Nc4ccccc4)nc3)n2)cc(C(F)(F)F)c1 | 103 | 96.2 | 99.1 | 97.4 | 87.6 | 100 | 96.6 | 75.4 | 100 | 110 | 105 | 108 | 117 | 97.2 | 96.6 | 105 | 112 | 91.6 | 107 | 97.5 | growth at 10 µM [1]: 101%; growth at 10 µM (RXF 393): 107%; growth at 10 µM [2]: 98.3%
CC(=O)c1ccccc1-c1ccc(-c2ccnc(NC(=O)Nc3cc(C(F)(F)F)cc(C(F)(F)F)c3)n2)cn1 |  | 86.8 |  | 93.2 | 88.3 | 105 | 79.3 |  | 89.9 |  |  | 98.1 |  |  | 85 |  | 93.8 | 91.5 | 94.4 |  | Activity (LOX IMVI): 65.57%; Activity (SN12C): 96.07%; Activity (UACC-62): 92.88%; Activity (MCF7): 75.33%; Activity (SK-MEL-28): 109.71%; Activity (OVCAR-4): -18.53%; Activity (Malme-3M): 105.41%; Activity (OVCAR-8): 83.37%; Activity (BT-549): 90.06%; Activity (RXF 393): 104.4%; Activity (MDA-MB-231): 83.21%; Activity [2]: 98.17%
O=C(Nc1cc(C(F)(F)F)cc(C(F)(F)F)c1)Nc1nccc(-c2ccc(Nc3ccccc3)nc2)n1 | 112 | 105 | 101 | 108 | 96.6 | 109 | 96.8 | 99.6 | 116 | 99.8 | 114 | 129 | 151 | 103 | 144 | 111 | 117 | 109 | 117 | 93.4 | growth at 10 µM (SN12C): 106%; growth at 10 µM [1]: 102%; growth at 10 µM [2]: 102%
c1ccc(-c2ccc(-c3ccnc(Nc4ccc(N(c5ccccc5)c5ccccc5)cc4)n3)cn2)cc1 | 131 | 77.1 | 96.9 | 102 | 91.2 | 112 | 73.1 | 96.6 | 151 | 118 | 93.4 | 98.5 | 65.2 | 79.5 | 88.5 | 102 | 97 | 135 | 90 | 123 | growth at 10 µM [1]: 76.8%; growth at 10 µM (RXF 393): 99.4%; growth at 10 µM [2]: 110%
FC(F)(F)c1cc(Nc2nccc(-c3cccnc3)n2)cc(C(F)(F)F)c1 | 100 | 93.8 | 102 | 92.7 | 95 | 118 |  | 96 |  | 115 | 121 | 102 | 103 | 102 | 97.5 | 107 | 103 | 94 | 99.5 | 91.3 | growth at 10 µM (SN12C): 88%; growth at 10 µM [1]: 103%; growth at 10 µM (RXF 393): 79%
CC(=O)c1ccccc1-c1ccc(-c2ccnc(NC(=O)Nc3cc(C(F)(F)F)cc(C(F)(F)F)c3)n2)cn1.Cl |  |  | 94.3 |  |  |  |  | 89.8 |  | 103 |  |  |  | 90.8 |  |  |  |  |  | 83.7 | Activity (LOX IMVI): 94.42%; growth at 10 µM (SN12C): 88.4%; Activity (A549): 93.55%; Activity (HCT-15): 95.89%; Activity (MOLT-4): 93.09%; Activity (HCC 2998): 88.79%; Activity (CCRF-CEM): 88.36%; Activity (HOP-92): 101%; Activity (OVCAR-4): 98.42%; Activity (Malme-3M): 85.32%; Activity (NCI-H322M): 92.06%; Activity (BT-549): 63.01%; Activity (KM12): 92.08%; Activity (SF-268): 83.42%; Activity (RXF 393): 130.46%; Activity [2]: 75.92%
